Activity calls are given as the source filed them. The rule behind the calls is not given here.
Legend:
[1] = biological target: Fatty acid synthase (Mus musculus, UniProt P19096); test: Inhibition of mouse FAS preincubated for 30 mins in presence of acetyl coenzyme A and NADPH followed by malonyl coenzyme A addition and measured after 3 mins by spectrophotometric analysis
How it was run: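 Crude mouse-liver FAS (196.2 U/mg) preincubated with compound, NADPH and acetyl-CoA in K2HPO4 buffer pH 7.0 at 37 °C for 30 min. Malonyl-CoA then added, and NADPH oxidation followed at 340 nm for 3 min at 37 °C. Inhibition computed against a compound-free control. IC50 from at least five concentrations, each in triplicate; mean ± SE of three experiments.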

[2] = test system: HepG2; conditions: Homo sapiens, at 10 µM
[3] = biological target: Fatty acid synthase (Mus musculus) (UniProt P19096); test: Inhibition of mouse FAS at 80 uM preincubated for 30 mins in presence of acetyl coenzyme A and NADPH followed by malonyl coenzyme A addition and measured after 3 mins by spectrophotometric analysis
Chain of Fatty acid synthase (Mus musculus) (P19096 whole entry): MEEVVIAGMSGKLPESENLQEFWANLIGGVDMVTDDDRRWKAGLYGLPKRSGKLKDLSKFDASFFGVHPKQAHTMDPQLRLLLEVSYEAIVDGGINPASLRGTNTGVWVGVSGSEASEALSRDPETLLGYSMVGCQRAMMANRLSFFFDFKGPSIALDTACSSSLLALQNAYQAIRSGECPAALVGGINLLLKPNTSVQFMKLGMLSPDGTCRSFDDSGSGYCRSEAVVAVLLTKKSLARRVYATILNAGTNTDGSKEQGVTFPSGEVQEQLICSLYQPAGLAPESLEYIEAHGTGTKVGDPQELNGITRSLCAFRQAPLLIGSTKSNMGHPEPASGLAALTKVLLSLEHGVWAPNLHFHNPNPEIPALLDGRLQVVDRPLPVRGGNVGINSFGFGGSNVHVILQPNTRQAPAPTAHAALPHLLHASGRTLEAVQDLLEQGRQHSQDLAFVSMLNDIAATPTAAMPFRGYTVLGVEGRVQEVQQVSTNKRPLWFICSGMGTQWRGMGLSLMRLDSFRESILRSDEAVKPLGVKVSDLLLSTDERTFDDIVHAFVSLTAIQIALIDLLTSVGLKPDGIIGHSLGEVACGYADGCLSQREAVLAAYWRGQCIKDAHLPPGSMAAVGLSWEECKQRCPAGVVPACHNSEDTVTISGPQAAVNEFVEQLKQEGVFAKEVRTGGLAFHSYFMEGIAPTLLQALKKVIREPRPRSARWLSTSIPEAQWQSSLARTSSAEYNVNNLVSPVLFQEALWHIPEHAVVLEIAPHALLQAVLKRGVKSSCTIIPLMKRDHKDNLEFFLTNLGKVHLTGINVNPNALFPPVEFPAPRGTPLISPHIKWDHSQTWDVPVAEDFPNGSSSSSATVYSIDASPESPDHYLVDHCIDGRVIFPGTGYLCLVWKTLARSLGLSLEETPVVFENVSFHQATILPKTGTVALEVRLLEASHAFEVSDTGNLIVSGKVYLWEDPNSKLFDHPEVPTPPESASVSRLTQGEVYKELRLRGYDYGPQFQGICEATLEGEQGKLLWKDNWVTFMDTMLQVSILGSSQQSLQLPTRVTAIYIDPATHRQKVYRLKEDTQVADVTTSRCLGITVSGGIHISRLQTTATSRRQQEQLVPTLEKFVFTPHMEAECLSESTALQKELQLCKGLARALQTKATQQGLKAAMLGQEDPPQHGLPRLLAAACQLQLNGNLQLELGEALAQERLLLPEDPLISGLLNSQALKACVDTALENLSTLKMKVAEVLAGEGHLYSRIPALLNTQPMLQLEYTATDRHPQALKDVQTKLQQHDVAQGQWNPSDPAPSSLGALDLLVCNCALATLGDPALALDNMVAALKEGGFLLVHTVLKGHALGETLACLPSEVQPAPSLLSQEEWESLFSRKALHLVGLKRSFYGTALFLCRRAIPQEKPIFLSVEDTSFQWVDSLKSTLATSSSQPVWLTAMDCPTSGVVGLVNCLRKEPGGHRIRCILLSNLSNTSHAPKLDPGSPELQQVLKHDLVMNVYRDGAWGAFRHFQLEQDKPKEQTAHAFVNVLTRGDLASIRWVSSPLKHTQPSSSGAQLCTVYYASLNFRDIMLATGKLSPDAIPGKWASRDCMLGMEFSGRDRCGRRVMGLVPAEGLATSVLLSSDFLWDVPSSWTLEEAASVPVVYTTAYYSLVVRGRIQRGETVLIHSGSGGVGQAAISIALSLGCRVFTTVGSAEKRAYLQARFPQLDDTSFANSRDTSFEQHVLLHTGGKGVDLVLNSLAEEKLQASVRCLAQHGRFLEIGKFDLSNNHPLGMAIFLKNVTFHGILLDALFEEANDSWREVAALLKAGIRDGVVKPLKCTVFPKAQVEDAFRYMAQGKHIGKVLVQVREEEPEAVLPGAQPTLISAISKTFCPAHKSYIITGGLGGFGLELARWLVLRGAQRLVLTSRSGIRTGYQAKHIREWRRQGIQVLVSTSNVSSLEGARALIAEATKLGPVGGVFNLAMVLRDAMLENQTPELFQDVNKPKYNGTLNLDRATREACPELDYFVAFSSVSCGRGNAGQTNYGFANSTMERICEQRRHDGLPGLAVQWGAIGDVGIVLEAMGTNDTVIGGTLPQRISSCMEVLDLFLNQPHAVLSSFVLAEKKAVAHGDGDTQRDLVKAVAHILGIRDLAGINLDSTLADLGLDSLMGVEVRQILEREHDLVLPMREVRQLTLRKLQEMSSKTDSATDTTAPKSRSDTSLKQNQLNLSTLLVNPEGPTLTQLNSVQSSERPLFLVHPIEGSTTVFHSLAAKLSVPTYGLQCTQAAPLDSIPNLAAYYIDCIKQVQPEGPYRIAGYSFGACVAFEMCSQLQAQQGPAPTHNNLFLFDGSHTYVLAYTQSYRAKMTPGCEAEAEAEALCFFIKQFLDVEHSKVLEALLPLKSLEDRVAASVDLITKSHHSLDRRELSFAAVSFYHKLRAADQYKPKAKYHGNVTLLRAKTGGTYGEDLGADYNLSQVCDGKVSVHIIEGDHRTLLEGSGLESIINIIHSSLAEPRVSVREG

Chain of Fatty acid synthase (P19096 whole entry): as above

Row | Compound | IC50 [1] | inhibition [3] | inhibition [2]
1 | CC(C)Cc1ccc(C(C)C(=O)O[C@H]2C(=O)OCC2(C)C)cc1 (some centres not stated) | 28.2 µM | – | –
2 | COc1ccc(C(=O)O[C@H]2C(=O)OCC2(C)C)cc1 | 13.7 µM | – | Active
3 | CC1(C)COC(=O)[C@@H]1OC(=O)c1ccc(Cl)cc1 | 19.2 µM | – | Active
4 | CC1(C)COC(=O)[C@@H]1OC(=O)c1ccc(Br)cc1 | – | inactive | –
5 | CC1(C)COC(=O)[C@@H]1O | – | inactive | –
6 | CC1(C)COC(=O)[C@@H]1OC(=O)c1ccc(I)cc1 | – | inactive | –
7 | CC1(C)COC(=O)[C@@H]1OC(=O)c1ccc(C#N)cc1 | 21.5 µM | – | Active
8 | CC1(C)COC(=O)[C@@H]1OC(=O)c1ccc(F)cc1 | – | inactive | –
9 | CC(=O)Oc1cc(C(=O)O[C@H]2C(=O)OCC2(C)C)cc(OC(C)=O)c1OC(C)=O | 13.9 µM | – | Active
10 | CC(=O)O[C@H]1C(=O)OCC1(C)C | 33.2 µM | – | –
11 | CCCC(=O)O[C@H]1C(=O)OCC1(C)C | 28.2 µM | – | –

Now from value to compound, other results behind:

Row | IC50 [1] | inhibition [3] | Compound | inhibition [2]
12 | 19.6 µM | – | CCCCCCCCCCCCCCCC(=O)O[C@H]1C(=O)OCC1(C)C | Active
13 | – | inactive | CCCCCCCCCCCCCCCCCC(=O)O[C@H]1C(=O)OCC1(C)C | –
14 | 27.7 µM | – | CCCCc1ccc(C(=O)O[C@H]2C(=O)OCC2(C)C)cc1 | –
15 | 15.2 µM | – | CCCCCCCCCCCC(=O)O[C@H]1C(=O)OCC1(C)C | Active
16 | 23.3 µM | – | CCCCCC(=O)O[C@H]1C(=O)OCC1(C)C | Active
17 | 17.2 µM | – | Cc1ccc(C(=O)O[C@H]2C(=O)OCC2(C)C)cc1 | inactive
18 | 13.9 µM | – | C=C1C(=O)OC(CCCCCCCC)C1C(=O)O (configuration not stated) | Active
19 | 23 µM | – | CC1(C)COC(=O)[C@@H]1OC(=O)c1ccccc1 | inactive
20 | – | inactive | CCOc1ccc(C(=O)O[C@H]2C(=O)OCC2(C)C)cc1 | –
21 | 20.8 µM | – | CCCCCCCC(=O)O[C@H]1C(=O)OCC1(C)C | Active
